Results pooled from the literature.
Compare with care: the assays were run in different laboratories.
Target: Sodium-dependent serotonin transporter (SLC6A4, Homo sapiens, UniProt P31645)

Structure (SMILES)	observed	action	method	tested at	inhibition [%]
CCc1ccccc1C(=O)Nc1n[nH]c2c(C)c(F)c(C3C(C#N)=C(C)N(C)C(C)=C3C#N)cc12	ligand displacement	–	–	10 µM	-6.24
Clc1ccc2c(C3CCN(CCc4c[nH]c5ccccc45)CC3)c[nH]c2c1	ligand displacement	–	radioligand	10 µM	99
CN(CCN1CCC(OC(=O)Nc2ccccc2-c2ccccc2)CC1)C(=O)c1ccc(CN2CCC(C(N)=O)CC2)cc1	ligand displacement	–	radioligand	1 µM	-1
c1ccc(C(NCCNC(c2ccccc2)c2ccccc2)c2ccccc2)cc1	transporter uptake	inhibitor	–	10 µM	29
CCN(CC)CCCC[C@H](NC(=O)[C@H](CC(C)C)NC(=O)[C@H](C)NC(=O)[C@H](Cc1ccccc1)NC(=O)c1ccc(C(C)(C)C)cc1)C(=O)N[C@@H](CO)C(=O)OC	ligand displacement	–	radioligand	10 µM	5
C[C@H](C(=O)N[C@H]1COc2ccccc2[C@@H]1S(C)(=O)=O)c1ccc(F)cc1	transporter uptake	inhibitor	–	10 µM	11
C[C@H](NC(=O)Nc1cc2[nH]ncc2c(CO)n1)c1ccccn1	cell-free assay	–	–	10 µM	-0.787
CC(C)N1CCC[C@H]1CNC(=O)c1cn(C2CCCC2)c(=O)c2c1c1ccccc1n2C	ligand displacement	–	radioligand	10 µM	22
COCc1c(-c2cc3cc(C)cc(OC)c3s2)c2c(N)ncnn2c1CN1CCNC(=O)C1	ligand displacement	–	radioligand	10 µM	3
COc1ccc(S(=O)(=O)N2CCCCC2)cc1C	ligand displacement	–	radioligand	10 µM	< 30
